≈ marks a conversion by molar mass, not a printed value.
Key:
[1] = Immunosuppressant activity in mouse T cells assessed as inhibition of concanavalin A-induced cell proliferation; format: functional, cell-based
In short: (§1)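 Splenic lymphocytes from male BALB/c mice aged 7-11 weeks, stimulated with concanavalin A (T cells) or LPS (B cells). Proliferation read as formation of MTT-formazan from exogenous MTT in the lymphocytes. Seven concentrations tested, each point the mean of 3 experiments. IC50 read from the concentration-versus-proliferation curve.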

T-cell = assay: Ratio of IC50 for mouse T cells proliferation to IC50 for mouse B cells proliferation; format: functional
[2] = Immunosuppressant activity in mouse B cells assessed as inhibition of LPS-induced cell proliferation; format: functional, cell-based; in short: as §1

| SMILES | IC50 [1] [µg/mL] | Ratio IC50 (T-cell) | IC50 [2] [µg/mL] |
| --- | --- | --- | --- |
| C=C1CC[C@H]2C(C)(C)CCC[C@]2(C)[C@H]1C[C@@]12O[C@@H]1C(=O)C(CO)=CC2=O | 0.5 (≈ 1.39 µM) | 2 | 0.25 (≈ 0.697 µM) |
| C=C1CC[C@H]2C(C)(C)CCC[C@]2(C)[C@H]1C[C@@]12O[C@@H]1C(=O)C(COC(=O)C[C@@](C)(O)CC(=O)O)=CC2=O | 4.5 (≈ 8.95 µM) | 2 | 2 (≈ 3.98 µM) |
| C=CC[C@@H]1/C=C(\C)C[C@H](C)C[C@H](OC)[C@H]2O[C@@](O)(C(=O)C(=O)N3CCCC[C@H]3C(=O)O[C@H](/C(C)=C/[C@@H]3CC[C@@H](O)[C@H](OC)C3)[C@H](C)[C@@H](O)CC1=O)[C@H](C)C[C@@H]2OC [TACROLIMUS ANHYDROUS] | 1.5e-05 (≈ 1.87e-05 µM) |  | 0.0016 (≈ 0.00199 µM) |
| Cn1cnc([N+](=O)[O-])c1Sc1ncnc2[nH]cnc12 [AZATHIOPRINE] | 2.7 (≈ 9.74 µM) |  | 2.7 (≈ 9.74 µM) |

Source: ChEMBL document CHEMBL1156347, “Immunomodulatory constituents from an Ascomycete, Eupenicillium crustaceum, and revised absolute structure of macrophorin D” (J Nat Prod, 2001)
